# Assay results from the RNAGym collection of RNA variant scans (doi:10.1126/science.aae0568).
# This sample holds only a part of the variants without activity.
# B1: tRNA (parent)
# chain: GUUCCGUUGGCGUAAUGGUAACGCGUCUCCCUCCUAAGGAGAAGACUGCGGGUUCGAGUCCCGUACGGAACG
# Variants of: B1
# Experiment: yeast fitness relative to wild type (ratio to wild type); higher = fitter; tRNA-Arg(CCU), competitive growth, 37 C, YPD
# Summary of the method: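 Amplicons of the tRNA-Arg(CCU) gene were sequenced, 100-nucleotide paired-end, from the start population and from each end population of a pooled yeast competition. The competition, in six parallel replicates, lasted 24 hours in YPD at 37°C. Fitness relative to wild type was calculated from changes in genotype frequencies. Genotypes had to have ≥ 100 starting reads, and estimates < 0.5 were set to 0.5.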
row,Variant,yeast fitness
1,G6C G12A G51C C66U,≤ 0.5
2,G6C G23A A70U,≤ 0.5
3,G6C G12A C24G G58C,≤ 0.5
4,G6C A40C A45C,≤ 0.5
5,G6C A37G C60G A65U,≤ 0.5
6,G6A G17C C31A A36U G56A,0.632
7,G6C C30U U59G C61A,0.575
8,G6C C11A C22U,0.573
9,G6C C22U C24G C27U C29A C30U C31G A70C,≤ 0.5
10,G6C A15G G58C G68A,≤ 0.5
11,G6C C11U A15G A21U C30G G44A G52A,0.791
12,G6A G18C C22G A65C,≤ 0.5
13,G6C C11U A21C,0.671
14,G6C C61G G68A,≤ 0.5
15,G6C A15G G56C,≤ 0.5
16,G6C C11A A43U G48C,≤ 0.5
17,G6C A40G,0.767
18,G6A U13G A42C,0.711
19,G6C A36C U64A,0.539
20,G6A G17C C31A A36U,0.53
21,G6A G51A C62U,0.643
22,G6C C11G A14U C22U G44A C55A G63A,≤ 0.5
23,G6A G18C C49U C61G,≤ 0.5
24,G6A G9C G44C C66U,≤ 0.5

row,Variant,yeast fitness
1,G6A U8C A42C A45U A57G A70C,≤ 0.5
2,G6C C49G,0.776
3,G6C G17C C34U C46A U64A,0.597
4,G6A U13G G50C,0.538
5,G6A U35A A40U G41C C49A,≤ 0.5
6,G6C C34G,0.717
7,G6A G50A C60A G68U,≤ 0.5
8,G6A G44A A69C,0.576
9,G6C A20U C30G C66U,≤ 0.5
10,G6C A20G A42C A45C,≤ 0.5
11,G6A G25C G48C,0.654
12,G6C C22A A57U,≤ 0.5
13,G6C C60G A65U,≤ 0.5
14,G6C A45C,0.614
15,G6A G9C C11G G25A C34U G68A,≤ 0.5
16,G6A U16C G67C,≤ 0.5
17,G6A U32A,0.809
18,G6C A37G C60U A65G,≤ 0.5
19,G6A G9C C11G C34U U59A A69C,≤ 0.5
20,G6C A15C A21C C34U A37U,0.502
21,G6C C11G C27U A42G,≤ 0.5
22,G6C A15U G23C C31G A37G G56C,≤ 0.5
23,G6C C24G C34U U53C C55G C62A A70U,≤ 0.5
24,G6C A14C C24U C29A G39C,≤ 0.5

row,Variant,yeast fitness
1,G6C C11G A21G C29G A40C,≤ 0.5
2,G6C A37C G51A G52A U53C C62A,0.561
3,G6C C11G A15C G25C C27G C30G G38C A70G,≤ 0.5
4,G6C A20G C22A C31G,≤ 0.5
5,G6A G23C C49G U53G A57G C61U,≤ 0.5
6,G6A U16G,0.85
7,G6C C61U A70G,0.554
8,G6C C33G C34U U64A,0.684
9,G6A U54G,0.611
10,G6A U19A U53A C60A A69U,≤ 0.5
11,G6C A42C A43U,≤ 0.5
12,G6C G50C C62G C66U,0.673
13,G6C G51A G58A,0.652
14,G6C A37G A43C C62U,≤ 0.5
15,G6C C11U A20C,≤ 0.5
16,G6A U13A C46G,≤ 0.5
17,G6A U13C A14U C30U A69U,≤ 0.5
18,G6C C22A G41A G44C C49U,≤ 0.5
19,G6C C22G,0.761
20,G6A U13G,0.731
21,G6A G10A U26A C27U C29A A65G G68C,≤ 0.5
22,G6A G44A G56A,0.649
23,G6C A14C C29U C34G C46U C49U C66A G68C,≤ 0.5
24,G6C A42C C49U C55U,0.578

row,Variant,yeast fitness
1,G6C A36C A40G G48A A65U C66U A69U,≤ 0.5
2,G6C G52C,0.653
3,G6C G52A,0.683
4,G6A U8C A20C C27U,≤ 0.5
5,G6C C24U G38C A40G,≤ 0.5
6,G6A U26G A36U,≤ 0.5
7,G6A G39C G63A,≤ 0.5
8,G6A U16A G63A,0.569
9,G6A G10C C29U C61A C62U A65U A69C,≤ 0.5
10,G6C A36U G39A,≤ 0.5
11,G6A U13G C55A,≤ 0.5
12,G6C A65U,0.917
13,G6C G39A,0.86
14,G6C C46G A57G C62U C66U,≤ 0.5
15,G6C A15C C31G C33G C55U C61U,≤ 0.5
16,G6C G10C A69C,0.589
17,G6C A57U,0.663
18,G6A G12A A20G C22G U26A G48C A65U,≤ 0.5
19,G6C G38A,0.84
20,G6C G39C G52A U53A,≤ 0.5
21,G6C C24A C46G,0.59
22,G6A G48C G58A,0.57
23,G6C A37C C62A A69C,≤ 0.5
24,G6C G17A A36U C46A C66A,0.512

row,Variant,yeast fitness
1,G6A U8C U19A U53C,≤ 0.5
2,G6C G17A C30U A42C G52C G63A A65U,≤ 0.5
3,G6A G52C A65U G67C,≤ 0.5
4,G6A U8A A14C A21U A40G,≤ 0.5
5,G6C C11U C27G G41C C61A,≤ 0.5
6,G6C G48C,0.837
7,G6C C31A A65G C66U,0.594
8,G6C A37U C49U A69U,0.585
9,G6A G18A C22U,0.6
10,G6A G48C,0.884
11,G6C C31G C33G U47C G51A C66U,≤ 0.5
12,G6C C22U C30A C49U G52C,0.683
13,G6C C11G A15G G68C,0.503
14,G6A U59C G68A,0.567
15,G6A G23C C60A,0.573
16,G6A U19G A42G,≤ 0.5
17,G6A G25A A45U C62A,≤ 0.5
18,G6C A15U C60G C66U,≤ 0.5
19,G6C C11G C33U,≤ 0.5
20,G6A G12A C22A,0.603
21,G6C C34U A43G G48A A57G,≤ 0.5
22,G6A U19C A20U C22U C27G,≤ 0.5
23,G6C C22G A37U A43G C62G,0.509
24,G6A G44A C46A G52A C66U,0.526

row,Variant,yeast fitness
1,G6A G10C C34U A40C,≤ 0.5
2,G6A U26C C62U,≤ 0.5
3,G6C A45G G58A,0.607
4,G6C C60U,0.712
5,G6C C46G C62U C66U,0.533
6,G6A U7G C24A U26C,≤ 0.5
7,G6C C62A,0.798
8,G6C A42U,0.739
9,G6C G23C C24A G52A C55U,≤ 0.5
10,G6A G18C A37C C60G A65G,≤ 0.5
11,G6A G44A U59A A69U,≤ 0.5
12,G6C C22A U28A U53G,≤ 0.5
13,G6C A36U A65U,≤ 0.5
14,G6C C22U C24G C27U C29A C30U C31G G58A,≤ 0.5
15,G6A U16A G25C,0.644
16,G6C A42C C49U C66A,≤ 0.5
17,G6C C29G U35C A57G,≤ 0.5
18,G6C A37G A40U A45C,0.702
19,G6C G41C C62U,≤ 0.5
20,G6C C33U G52A,≤ 0.5
21,G6A U8C A14U,0.564
22,G6C C24U C49U G56C,0.52
23,G6A G39U,0.79
24,G6C A42G A70U,0.548

row,Variant,yeast fitness
1,G6A G17A G38C,0.708
2,G6A G17A U32C,≤ 0.5
3,G6C G23A C34G,≤ 0.5
4,G6C G39C G51A,0.741
5,G6A U54A C62U A65G G68A,0.548
6,G6A U13G C27U,0.539
7,G6A G9C C24U C30G C31A A43G A65C,≤ 0.5
8,G6A G52C,0.635
9,G6A U64G,0.795
10,G6C A15G C22A C29G A37C G50C C66U,≤ 0.5
11,G6C A20C C66G,0.957
12,G6C A14U C66U A69C,≤ 0.5
13,G6A G12C U16C A21U G63C G67A,≤ 0.5
14,G6C A14G A20C C31A U64A G67A,≤ 0.5
15,G6A U28G C34U,≤ 0.5
16,G6A U26G G48A C61U,0.684
17,G6A G25A,0.859
18,G6C C30A A45G C55G A57U C62G U64C,≤ 0.5
19,G6C A40G C60U C61U,0.513
20,G6C A15U G23C C31G G41C G48C A69U,0.562
21,G6C A20U A21G A37U C60G C62G,≤ 0.5
22,G6C A20G G52A,≤ 0.5
23,G6A U19A U53A,≤ 0.5
